Source: ChEMBL document CHEMBL4837231, “Development of peptide epoxyketones as selective immunoproteasome inhibitors” (Eur J Med Chem, 2021)

Assays:
[1] = target: T1, Proteasome subunit beta type-8 (Homo sapiens, UniProt P28062); assay: Inhibition of human proteasome subunit beta-5i chymotrypsin like activity using SUC-ANW-AMC as flurogenic substrate preincubated for 15 mins followed by substrate addition and measured after 1 hr by fluorescence assay
T1 sequence (P28062 whole entry): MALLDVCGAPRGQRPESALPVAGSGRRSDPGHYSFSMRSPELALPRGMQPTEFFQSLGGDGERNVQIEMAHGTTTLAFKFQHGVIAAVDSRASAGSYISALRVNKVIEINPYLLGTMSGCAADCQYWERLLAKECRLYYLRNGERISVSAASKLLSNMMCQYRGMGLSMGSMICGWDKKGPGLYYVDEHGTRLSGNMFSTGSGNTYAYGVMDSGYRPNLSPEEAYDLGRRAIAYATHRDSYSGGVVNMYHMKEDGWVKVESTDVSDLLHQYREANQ
How it was run: (§1)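 Immunoproteasome derived from human PBMC, added at 1 μg/mL (pre-dilution) in 100 mM Tris-HCl pH 7.5. Compounds were diluted to a 10% DMSO solution. After 15 min preincubation at 25 °C, AMC substrate added (100 µM final) and incubated 1 h at 25 °C. Read at ex 355/em 460 nm; IC50 by sigmoidal variable-slope fitting.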

[2] = target: T2, Proteasome Macropain subunit MB1 (Homo sapiens, UniProt P28074); assay: Inhibition of chymotrypsin-like activity of human 20s proteasome beta 5c subunit using suc-WLA-AMC as flurogenic substrate preincubated for 15 mins followed by substrate addition and measured after 1 hr by fluorescence assay
T2 sequence (P28074 whole entry): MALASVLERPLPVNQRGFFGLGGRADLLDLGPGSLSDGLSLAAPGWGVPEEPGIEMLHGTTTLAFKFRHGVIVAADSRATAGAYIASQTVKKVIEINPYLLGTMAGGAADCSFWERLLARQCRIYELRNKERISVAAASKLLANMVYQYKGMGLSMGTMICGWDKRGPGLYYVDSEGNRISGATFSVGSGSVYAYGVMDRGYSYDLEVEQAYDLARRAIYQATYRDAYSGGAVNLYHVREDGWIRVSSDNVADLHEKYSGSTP
How it was run: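 Constitutive proteasome isolated from human hepatic cells, added at 40 μg/mL (pre-dilution) in 100 mM Tris-HCl pH 7.5. Compounds came from DMSO diluted in water (10% DMSO solution). Preincubated 15 min at 25 °C, then AMC substrate added (100 µM final) for 1 h at 25 °C. Fluorescence read at 355 nm excitation and 460 nm emission; IC50 from a variable-slope sigmoidal fit.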

[3] = Selectivity ratio of IC50 for chymotrypsin-like activity of human 20s proteasome beta 5c subunit to IC50 for human proteasome subunit beta-5i chymotrypsin like activity
[4] = target: T3, Proteasome subunit beta type-9 (Homo sapiens, UniProt P28065); assay: Inhibition of human caspase-like activity of 20s proteasome beta 1i subunit using SUC-PAL-AMC as flurogenic substrate preincubated for 15 mins followed by substrate addition and measured after 1 hr by fluorescence assay; how it was run: as §1
T3 sequence (P28065 whole entry): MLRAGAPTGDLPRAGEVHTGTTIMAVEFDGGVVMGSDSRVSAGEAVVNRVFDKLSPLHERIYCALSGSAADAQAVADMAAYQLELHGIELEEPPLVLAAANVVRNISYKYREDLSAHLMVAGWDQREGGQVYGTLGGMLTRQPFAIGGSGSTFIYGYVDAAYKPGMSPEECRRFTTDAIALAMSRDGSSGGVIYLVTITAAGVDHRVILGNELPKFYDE

[5] = target: T4, Proteasome subunit beta type-10 (Homo sapiens, UniProt P40306); assay: Inhibition of human trypsin-like activity of 20s proteasome beta 2i subunit using SUC-VGR-AMC as flurogenic substrate preincubated for 15 mins followed by substrate addition and measured after 1 hr by fluorescence assay
T4 sequence (P40306 whole entry): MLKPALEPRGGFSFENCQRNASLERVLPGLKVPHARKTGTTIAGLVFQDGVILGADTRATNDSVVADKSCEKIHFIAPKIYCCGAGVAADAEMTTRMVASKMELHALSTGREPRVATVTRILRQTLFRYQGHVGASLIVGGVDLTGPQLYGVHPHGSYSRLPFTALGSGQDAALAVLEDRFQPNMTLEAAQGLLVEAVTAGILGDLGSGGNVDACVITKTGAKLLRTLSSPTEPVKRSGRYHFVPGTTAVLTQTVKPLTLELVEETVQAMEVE
How it was run: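 Immunoproteasome derived from human PBMC, added at 1 μg/mL (pre-dilution) in 100 mM Tris-HCl pH 7.5. Compounds were diluted to a 10% DMSO solution. After 15 min preincubation at 25 °C, AMC substrate added (100 µM final) and incubated 1 h at 25 °C.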

RPMI-8226 = assay: Antiproliferative activity against human RPMI-8226 cells assessed as inhibition of cell proliferation after 72 hrs by MTS assay; assay type: functional, cell-based; conditions: RPMI-8226, 72 h
How it was run: (§2)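 Cells grown in RPMI-1640 with 10% FBS and penicillin/streptomycin at 37 °C, 5% CO2. Seeded per well at 5×10³ (RPMI-8226) or 3×10⁴ (MM.1S), then exposed 72 h to graded compound concentrations or 0.2% DMSO vehicle. MTS/PMS added for 2–4 h; absorbance at 490 nm minus 690 nm. Inhibition = (Acontrol−Asample)/Acontrol; IC50 by sigmoidal variable-slope regression.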

MM1.S = assay: Antiproliferative activity against human MM1.S cells assessed as inhibition of cell proliferation after 72 hrs by MTS assay; assay type: functional, cell-based; how it was run: as §2
[6] = Inhibition of 20s proteasome beta 5c subunit (unknown origin); set-up: species or system Homo sapiens

IC50 [1]	IC50 [2]	Ratio IC50 [3]	IC50 [4]	IC50 [5]	IC50 (RPMI-8226)	IC50 (MM1.S)	IC50 [6]	SMILES
719 nM	1080 nM	1.5						C[C@@H](NC(=O)N1CCC(NC(=O)c2nccs2)CC1)C(=O)N[C@@H](Cc1c[nH]c2ccccc12)C(=O)N[C@@H](CC1CCCCC1)C(=O)[C@@]1(C)CO1
323 nM	468 nM	1.5						C[C@@H](NC(=O)N1CCC(NC(=O)c2nccs2)CC1)C(=O)N[C@@H](Cc1c[nH]c2ccccc12)C(=O)N[C@@H](Cc1ccccc1)C(=O)[C@@]1(C)CO1
245 nM	216 nM	0.9						C[C@H](NC(=O)N1CCC(NC(=O)c2nccs2)CC1)C(=O)N[C@@H](Cc1c[nH]c2ccccc12)C(=O)N[C@@H](CC1CCCCC1)C(=O)[C@@]1(C)CO1
61 nM	35.5 nM	0.6						COc1ccc(C[C@H](NC(=O)[C@H](C)NC(=O)n2c3ccccc3c3ccccc32)C(=O)N[C@@H](Cc2ccccc2)C(=O)[C@@]2(C)CO2)cc1
37.8 nM	69.7 nM	1.8						COc1ccc(C[C@H](NC(=O)[C@H](C)NC(=O)N2CCc3ccccc3C2)C(=O)N[C@@H](Cc2ccccc2)C(=O)[C@@]2(C)CO2)cc1
62.9 nM	1330 nM	21.2						COc1ccc(C[C@H](NC(=O)[C@@H](C)NC(=O)N2CCCC2)C(=O)N[C@@H](Cc2ccccc2)C(=O)[C@@]2(C)CO2)cc1
18.9 nM	74 nM	3.9						COc1ccc(C[C@H](NC(=O)[C@H](C)NC(=O)N2CCC(OC)CC2)C(=O)N[C@@H](Cc2ccccc2)C(=O)[C@@]2(C)CO2)cc1
26 nM	647 nM	24.9	> 10000 nM	> 10000 nM	1920 nM	1790 nM		COc1ccc(C[C@H](NC(=O)[C@@H](C)NC(=O)N2CCC(OC)CC2)C(=O)N[C@@H](Cc2ccccc2)C(=O)[C@@]2(C)CO2)cc1
25.1 nM	606 nM	24.1	5770 nM	> 10000 nM	1880 nM	1370 nM		COc1ccc(C[C@H](NC(=O)[C@@H](C)NC(=O)N2CC[C@H](OC)C2)C(=O)N[C@@H](Cc2ccccc2)C(=O)[C@@]2(C)CO2)cc1
38.2 nM	71.7 nM	1.9						COc1ccc(C[C@H](NC(=O)[C@@H](C)NC(=O)n2c3ccccc3c3ccccc32)C(=O)N[C@@H](Cc2ccccc2)C(=O)[C@@]2(C)CO2)cc1
21.1 nM	25.6 nM	1.2	154 nM	> 10000 nM	110 nM	110 nM		C[C@H](NC(=O)N1CCC(NC(=O)c2nccs2)CC1)C(=O)N[C@@H](Cc1c[nH]c2ccccc12)C(=O)N[C@@H](Cc1ccccc1)C(=O)[C@@]1(C)CO1
44.5 nM	1110 nM	24.8						COc1ccc(C[C@H](NC(=O)[C@@H](C)NC(=O)N2CCC(OC)C2)C(=O)N[C@@H](Cc2ccccc2)C(=O)[C@@]2(C)CO2)cc1 (stereo partly drawn)
80.7 nM	959 nM	11.9						COc1ccc(C[C@H](NC(=O)[C@@H](C)NC(=O)N2CCc3ccccc3C2)C(=O)N[C@@H](Cc2ccccc2)C(=O)[C@@]2(C)CO2)cc1
29.9 nM	244 nM	8.2	4270 nM	> 10000 nM	680 nM	220 nM		COc1ccc(C[C@H](NC(=O)[C@@H](C)NC(=O)N2CCC[C@@H](OC)C2)C(=O)N[C@@H](Cc2ccccc2)C(=O)[C@@]2(C)CO2)cc1
718 nM	2710 nM	3.8						COc1ccc(C[C@H](NC(=O)[C@@H](C)NC(=O)N2CCC(NC(=O)c3nccs3)CC2)C(=O)N[C@@H](CC2CCCCC2)C(=O)[C@@]2(C)CO2)cc1
37.7 nM	163 nM	4.3						COc1ccc(C[C@H](NC(=O)[C@@H](C)NC(=O)N2CCC[C@H](OC)C2)C(=O)N[C@@H](Cc2ccccc2)C(=O)[C@@]2(C)CO2)cc1
129 nM	245 nM	1.9						COc1ccc(C[C@H](NC(=O)[C@H](C)NC(=O)N2CCC(NC(=O)c3nccs3)CC2)C(=O)N[C@@H](CC2CCCCC2)C(=O)[C@@]2(C)CO2)cc1
246 nM	498 nM	2						COc1ccc(C[C@H](NC(=O)[C@H](C)NC(=O)N2CCCC2)C(=O)N[C@@H](Cc2ccccc2)C(=O)[C@@]2(C)CO2)cc1
					680 nM		422 nM	COc1ccc(C[C@H](NC(=O)[C@H](C)NC(=O)CN2CCOCC2)C(=O)N[C@@H](Cc2ccccc2)C(=O)[C@@]2(C)CO2)cc1
56.8 nM	293 nM	5.2						COc1ccc(C[C@H](NC(=O)[C@H](C)NC(=O)N2CCC(OC)C2)C(=O)N[C@@H](Cc2ccccc2)C(=O)[C@@]2(C)CO2)cc1 (stereo partly drawn)
66 nM	1480 nM	22.5						COc1ccc(C[C@H](NC(=O)[C@@H](C)NC(=O)N2CC[C@@H](OC)C2)C(=O)N[C@@H](Cc2ccccc2)C(=O)[C@@]2(C)CO2)cc1
